{
  "source": "ChEMBL document CHEMBL1151243",
  "about": "“New cytotoxic oleanane-type triterpenoids from the cones of Liquidamber styraciflua” (2004)",
  "assay_type_in_all_cases": "functional",
  "key": {"[1]": {"system": "MKN-28", "assay": "Cytotoxicity against human MKN28 cells after 48 hrs by SRB assay", "conditions": "MKN-28, 48 h", "procedure,_shortened": "(§1)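 Cells plated at suitable density in RPMI 1640 with 5% fetal bovine serum and left overnight to attach, then exposed to compound for 48 h. Growth measured by sulforhodamine B staining. GI50 (50% growth inhibition) computed from percent-growth values.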"}, "[2]": {"system": "SNB-78", "assay": "Cytotoxicity against human SNB78 cells after 48 hrs by SRB assay", "conditions": "SNB-78, 48 h", "procedure,_shortened": "as §1"}, "[3]": {"system": "SF-295", "assay": "Cytotoxicity against human SF295 cells after 48 hrs by SRB assay", "conditions": "SF-295, 48 h", "procedure,_shortened": "as §1"}, "[4]": {"assay": "Cytotoxicity against human MKN1 cells after 48 hrs by SRB assay", "conditions": "MKN-1, 48 h", "procedure,_shortened": "as §1"}, "[5]": {"system": "MKN-7", "assay": "Cytotoxicity against human MKN7 cells after 48 hrs by SRB assay", "conditions": "MKN-7, 48 h", "procedure,_shortened": "as §1"}, "[6]": {"system": "St-4", "assay": "Cytotoxicity against human St-4 cells after 48 hrs by SRB assay", "conditions": "St-4, 48 h", "procedure,_shortened": "as §1"}, "[7]": {"system": "KM12", "assay": "Cytotoxicity against human KM12 cells after 48 hrs by SRB assay", "conditions": "KM12, 48 h", "procedure,_shortened": "as §1"}, "[8]": {"system": "HCC 2998", "assay": "Cytotoxicity against human HCC2998 cells after 48 hrs by SRB assay", "conditions": "HCC 2998, 48 h", "procedure,_shortened": "as §1"}, "[9]": {"system": "SF-268", "assay": "Cytotoxicity against human SF268 cells after 48 hrs by SRB assay", "conditions": "SF-268, 48 h", "procedure,_shortened": "as §1"}, "[10]": {"system": "NCI-H226", "assay": "Cytotoxicity against human NCI-H226 cells after 48 hrs by SRB assay", "conditions": "NCI-H226, 48 h", "procedure,_shortened": "as §1"}, "[11]": {"system": "MCF7", "assay": "Cytotoxicity against human MCF7 cells after 48 hrs by SRB assay", "conditions": "MCF7, 48 h", "procedure,_shortened": "as §1"}, "[12]": {"system": "LOX IMVI", "assay": "Cytotoxicity against human LOXIMVI cells after 48 hrs by SRB assay", "procedure,_shortened": "as §1"}, "[13]": {"system": "U-251", "assay": "Cytotoxicity against human U251 cells after 48 hrs by SRB assay", "conditions": "U-251, 48 h", "procedure,_shortened": "as §1"}, "[14]": {"system": "A549", "assay": "Cytotoxicity against human A549 cells after 48 hrs by SRB assay", "conditions": "A549, 48 h", "procedure,_shortened": "as §1"}, "[15]": {"system": "PC-3", "assay": "Cytotoxicity against human PC3 cells after 48 hrs by SRB assay", "conditions": "PC-3, 48 h", "procedure,_shortened": "as §1"}, "[16]": {"system": "SK-OV-3", "assay": "Cytotoxicity against human SKOV3 cells after 48 hrs by SRB assay", "conditions": "SK-OV-3, 48 h", "procedure,_shortened": "as §1"}, "[17]": {"assay": "Cytotoxicity against human HBC5 cells after 48 hrs by SRB assay", "conditions": "HBC5, 48 h", "procedure,_shortened": "as §1"}, "[18]": {"system": "DU-145", "assay": "Cytotoxicity against human DU145 cells after 48 hrs by SRB assay", "conditions": "DU-145, 48 h", "procedure,_shortened": "as §1"}, "[19]": {"system": "MKN-45", "assay": "Cytotoxicity against human MKN45 cells after 48 hrs by SRB assay", "conditions": "MKN-45, 48 h", "procedure,_shortened": "as §1"}, "[20]": {"system": "SNB-75", "assay": "Cytotoxicity against human SNB75 cells after 48 hrs by SRB assay", "conditions": "SNB-75, 48 h", "procedure,_shortened": "as §1"}, "[21]": {"system": "DMS-114", "assay": "Cytotoxicity against human DMS114 cells after 48 hrs by SRB assay", "conditions": "DMS-114, 48 h", "procedure,_shortened": "as §1"}, "[22]": {"system": "DMS-273", "assay": "Cytotoxicity against human DMS273 cells after 48 hrs by SRB assay", "conditions": "DMS-273, 48 h", "procedure,_shortened": "as §1"}, "[23]": {"system": "OVCAR-5", "assay": "Cytotoxicity against human OVCAR5 cells after 48 hrs by SRB assay", "conditions": "OVCAR-5, 48 h", "procedure,_shortened": "as §1"}, "[24]": {"system": "HCT-116", "assay": "Cytotoxicity against human HCT116 cells after 48 hrs by SRB assay", "conditions": "HCT-116, 48 h", "procedure,_shortened": "as §1"}, "[25]": {"system": "OVCAR-8", "assay": "Cytotoxicity against human OVCAR8 cells after 48 hrs by SRB assay", "conditions": "OVCAR-8, 48 h", "procedure,_shortened": "as §1"}, "[26]": {"system": "HT-29", "assay": "Cytotoxicity against human HT-29 cells after 48 hrs by SRB assay", "conditions": "HT-29, 48 h", "procedure,_shortened": "as §1"}, "[27]": {"system": "NCI-H23", "assay": "Cytotoxicity against human NCI-H23 cells after 48 hrs by SRB assay", "conditions": "NCI-H23, 48 h", "procedure,_shortened": "as §1"}, "[28]": {"assay": "Cytotoxicity against human RXF631L cells after 48 hrs by SRB assay", "conditions": "RXF 631, 48 h", "procedure,_shortened": "as §1"}, "[29]": {"system": "ACHN", "assay": "Cytotoxicity against human ACHN cells after 48 hrs by SRB assay", "procedure,_shortened": "as §1"}, "[30]": {"system": "OVCAR-3", "assay": "Cytotoxicity against human OVCAR-3 cells after 48 hrs by SRB assay", "conditions": "OVCAR-3, 48 h", "procedure,_shortened": "as §1"}, "[31]": {"system": "MDA-MB-231", "assay": "Cytotoxicity against human MDA-MB-231 cells after 48 hrs by SRB assay", "conditions": "MDA-MB-231, 48 h", "procedure,_shortened": "as §1"}, "[32]": {"system": "NCI-H460", "assay": "Cytotoxicity against human NCI-H460 cells after 48 hrs by SRB assay", "conditions": "NCI-H460, 48 h", "procedure,_shortened": "as §1"}, "[33]": {"system": "NCI-H522", "assay": "Cytotoxicity against human NCI-H522 cells after 48 hrs by SRB assay", "conditions": "NCI-H522, 48 h", "procedure,_shortened": "as §1"}, "[34]": {"assay": "Cytotoxicity against human BSY1 cells after 48 hrs by SRB assay", "conditions": "BSY-1, 48 h", "procedure,_shortened": "as §1"}, "[35]": {"system": "MKN-74", "assay": "Cytotoxicity against human MKN74 cells after 48 hrs by SRB assay", "conditions": "MKN-74, 48 h", "procedure,_shortened": "as §1"}, "[36]": {"system": "HCT-15", "assay": "Cytotoxicity against human HCT15 cells after 48 hrs by SRB assay", "conditions": "HCT-15, 48 h", "procedure,_shortened": "as §1"}, "[37]": {"system": "SF-539", "assay": "Cytotoxicity against human SF539 cells after 48 hrs by SRB assay", "conditions": "SF-539, 48 h", "procedure,_shortened": "as §1"}, "[38]": {"assay": "Cytotoxicity against human HBC4 cells after 48 hrs by SRB assay", "conditions": "HBC4, 48 h", "procedure,_shortened": "as §1"}, "[39]": {"system": "OVCAR-4", "assay": "Cytotoxicity against human OVCAR4 cells after 48 hrs by SRB assay", "conditions": "OVCAR-4, 48 h", "procedure,_shortened": "as §1"}},
  "data": [
    {"compound": "CC(=O)OC[C@]12CC[C@@H](O)C(C)(C)C1CC[C@]1(C)[C@@H]2CC=C2[C@@H]3CC(C)(C)CC[C@]3(C(=O)O)CC[C@]21C", "note": "(some centres undefined)", "values": [
      {"measurement": "GI50", "setting": "[1]", "result": 5.62, "unit": "µM"},
      {"measurement": "GI50", "setting": "[2]", "result": 15.8, "unit": "µM"},
      {"measurement": "GI50", "setting": "[3]", "result": 8.71, "unit": "µM"},
      {"measurement": "GI50", "setting": "[4]", "result": 11, "unit": "µM"},
      {"measurement": "GI50", "setting": "[5]", "result": 6.61, "unit": "µM"},
      {"measurement": "GI50", "setting": "[6]", "result": 9.12, "unit": "µM"},
      {"measurement": "GI50", "setting": "[7]", "result": 5.13, "unit": "µM"},
      {"measurement": "GI50", "setting": "[8]", "result": 28.2, "unit": "µM"},
      {"measurement": "GI50", "setting": "[9]", "result": 15.5, "unit": "µM"},
      {"measurement": "GI50", "setting": "[10]", "result": 18.6, "unit": "µM"},
      {"measurement": "GI50", "setting": "[11]", "result": 8.32, "unit": "µM"},
      {"measurement": "GI50", "setting": "[12]", "result": 11.2, "unit": "µM"},
      {"measurement": "GI50", "setting": "[13]", "result": 6.03, "unit": "µM"},
      {"measurement": "GI50", "setting": "[14]", "result": 4.27, "unit": "µM"},
      {"measurement": "GI50", "setting": "[15]", "result": 11.5, "unit": "µM"},
      {"measurement": "GI50", "setting": "[16]", "result": 20.4, "unit": "µM"},
      {"measurement": "GI50", "setting": "[17]", "result": 11, "unit": "µM"},
      {"measurement": "GI50", "setting": "[18]", "result": 13.2, "unit": "µM"},
      {"measurement": "GI50", "setting": "[19]", "result": 17.8, "unit": "µM"},
      {"measurement": "GI50", "setting": "[20]", "result": 15.8, "unit": "µM"},
      {"measurement": "GI50", "setting": "[21]", "result": 13.5, "unit": "µM"},
      {"measurement": "GI50", "setting": "[22]", "result": 6.31, "unit": "µM"},
      {"measurement": "GI50", "setting": "[23]", "result": 18.2, "unit": "µM"},
      {"measurement": "GI50", "setting": "[24]", "result": 4.57, "unit": "µM"},
      {"measurement": "GI50", "setting": "[25]", "result": 11.2, "unit": "µM"},
      {"measurement": "GI50", "setting": "[26]", "result": 3.39, "unit": "µM"},
      {"measurement": "GI50", "setting": "[27]", "result": 8.51, "unit": "µM"},
      {"measurement": "GI50", "setting": "[28]", "result": 11.7, "unit": "µM"},
      {"measurement": "GI50", "setting": "[29]", "result": 5.37, "unit": "µM"},
      {"measurement": "GI50", "setting": "[30]", "result": 11, "unit": "µM"},
      {"measurement": "GI50", "setting": "[31]", "result": 19.5, "unit": "µM"},
      {"measurement": "GI50", "setting": "[32]", "result": 13.8, "unit": "µM"},
      {"measurement": "GI50", "setting": "[33]", "result": 13.8, "unit": "µM"},
      {"measurement": "GI50", "setting": "[34]", "result": 10.7, "unit": "µM"},
      {"measurement": "GI50", "setting": "[35]", "result": 7.76, "unit": "µM"},
      {"measurement": "GI50", "setting": "[36]", "result": 6.46, "unit": "µM"},
      {"measurement": "GI50", "setting": "[37]", "result": 6.31, "unit": "µM"},
      {"measurement": "GI50", "setting": "[38]", "result": 7.94, "unit": "µM"},
      {"measurement": "GI50", "setting": "[39]", "result": 10, "unit": "µM"}
    ]}
  ]
}
